Shown are actives, neighbours in structure and some others; about 2.6% of the full set was active somewhere.
T cell HTS – modulators of CD8 T cell-vesicle binding, primary screen, mouse 2C CD8+ T cells, flow cytometry | 330,000 tested, 0.068% active | response (vesicle binding), % at 7 µM | 2C CD8+ T cell-vesicle binding; hits give low values;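 active = response, share of CD8 T cells binding vesicles, and their 90th percentile fluorescence all below set limits, cut at about 80% in these data, passing the limit was not always enough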;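 also: values below 100% mean blocked vesicle binding to the CD8+ T cells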
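Test system: purified 2C TCR transgenic mouse naive CD8+ T cells. Probe or stimulus: QL9-peptide-loaded Drosophila micro-vesicles bearing Ld, ICAM-1 and B7-1. Incubation: binding step 1.5 h, 37 °C, antibody labelling 20 min, ice. Measured by: flow cytometry of vesicle-bound cells.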
Rin1 Abl inh – inhibitors of Rin1-Abl protein binding, primary screen, biochemical, TR-FRET. Tyrosine-protein kinase ABL1 (Homo sapiens) + Ras and Rab interactor 1 (Homo sapiens), …. inhibition, % at 7.35 µM. 360,000 tested, 0.4% active. AID 588664, 2011; in the data active = inhibition above about 5%, passing the limit was not always enough
Myeloid diff MLP – induction of myeloid progenitor differentiation, primary screen, cell-based, flow cytometry, MLPCN library; ER-HoxA9 myeloid progenitors, lysozyme-GFP differentiation; calls only at 10 µM; 360,000 tested, 1% active; AID 624256, 2012;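 active = normalized GFP-positive differentiation at or above the plate's own cutoff, the solvent-only control mean plus 3 SD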;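 also: cells exposed to compound for four days before flow analysis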
GRK2 inh – compounds blocking aptamer binding on GRK2 – biochemical, human GRK2, bead flow cytometry, HTS, primary screen. inhibition of aptamer binding, % at 10 µM. FAM-aptamer displacement from GRK2. 330,000 tested, 0.59% active;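 active = inhibition of aptamer binding above 40%, roughly 3 SD of noise, on plates passing a quality check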;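 also: median bead fluorescence of bound FAM aptamer so fluorescent compounds give negative values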
Target sequence (P25098 whole entry, looked up): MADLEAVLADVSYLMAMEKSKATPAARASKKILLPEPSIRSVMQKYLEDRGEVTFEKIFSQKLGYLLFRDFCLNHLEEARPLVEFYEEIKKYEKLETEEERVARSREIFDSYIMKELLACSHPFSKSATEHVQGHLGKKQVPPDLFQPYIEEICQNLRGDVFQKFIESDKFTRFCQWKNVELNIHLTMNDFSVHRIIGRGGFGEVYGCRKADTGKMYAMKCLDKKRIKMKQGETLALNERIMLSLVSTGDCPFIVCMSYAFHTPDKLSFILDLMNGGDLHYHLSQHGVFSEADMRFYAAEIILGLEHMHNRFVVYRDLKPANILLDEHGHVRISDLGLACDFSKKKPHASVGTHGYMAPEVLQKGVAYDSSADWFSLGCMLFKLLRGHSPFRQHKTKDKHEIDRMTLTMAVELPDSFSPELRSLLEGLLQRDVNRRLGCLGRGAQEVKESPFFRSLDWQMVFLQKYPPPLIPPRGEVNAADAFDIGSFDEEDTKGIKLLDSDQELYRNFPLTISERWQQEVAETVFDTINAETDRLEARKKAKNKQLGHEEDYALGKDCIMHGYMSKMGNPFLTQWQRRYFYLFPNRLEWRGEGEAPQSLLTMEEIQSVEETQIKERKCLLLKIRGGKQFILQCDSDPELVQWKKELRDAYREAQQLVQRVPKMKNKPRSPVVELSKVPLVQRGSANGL
Rce1 inh – yeast Rce1p protease inhibitors, primary screen, biochemical, fluorescence, cell-free homogeneous. calls only. yeast membranes, quenched prenylated peptide cleavage fluorescence. 290,000 tested, 0.27% active. CAAX prenyl protease 2 (Saccharomyces cerevisiae (strain ATCC 204508 / S288c)), Q03530;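 active = fall in fluorescence gain of 50% or more versus controls, with final raw signal at or below 3038400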;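 also: plate controls were neutral control wells for no effect and wells lacking membranes for full effect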
SKN-1 inh – suppressors of acrylamide-induced Pgst-4::GFP reporter in worms, primary screen, SKN-1 inhibitor project, whole organism, uHTS, GFP/RFP fluorescence ratio, strain VP596. C. elegans VP596 Pgst-4::GFP/RFP ratio, 24 h. inhibition, % at 21.8 µM. 360,000 tested, 0.49% active. AID 624304, 2012;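 active = interference check ratio from 0.5 to 1.5 plus GFP to RFP signal ratio inhibition reaching or exceeding a fixed threshold, cut at about 30% in these data, passing the limit was not always enough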
Numbers without * were called inactive; i = inactive; ? = inconclusive; nt = no result shown; + = active, no number.

SMILES	T cell HTS	Rin1 Abl inh	Myeloid diff MLP	GRK2 inh	Rce1 inh	SKN-1 inh
CNC(=S)N1CCC(c2nc3ccccc3s2)CC1	159.5	-0.7	i	2.0	i	-3.3
CCOP(=O)(c1ccccc1)c1nc(-c2ccccc2Cl)oc1N1CCCCC1 (centres undefined)	233.3	-1.0	i	0.0	+	-15.0
O=C1c2ccccc2C(=O)c2cc(N3CCCCC3)ccc21	nt	1.9	+	nt	nt	59.5
O=C(CN1CCN(S(=O)(=O)c2ccc(F)cc2)CC1)Nc1ccc(F)cc1F	325.8	1.3	+	2.0	i	0.5
COc1ccccc1OCC(=O)Nc1sc2c(c1C(=O)NCC1CCCO1)CCC2 (centres undefined)	nt	-1.9	+	4.0	i	2.8
COc1ccc(NC(=O)Cn2c(-c3ccccc3)cn(-c3ccc(C)cc3)c2=O)cc1	202.2	-0.7	i	0.0	i	-11.8
Cc1ccc(NC(=S)NC(=O)C2CC2)c(C)c1	186.7	-2.5	i	1.0	nt	45.4*
O=C(Nc1cc(S(=O)(=O)N2CCCCC2)ccc1N1CCCCC1)c1ccncc1	172.7	-2.2	i	2.0	i	-4.4
COc1ccc2c(c1)-c1c(sn(-c3ccccc3)c1=S)C(C)(C)N2	317.1	0.8	i	0.0	i	3.5
CC#CCN(Cc1ccco1)C(=O)c1ccc(OC2CCN(Cc3ccccn3)CC2)cc1	320.3	-0.4	i	0.0	i	24.5
COC(=O)C1C(OC)=CC(=O)C2CCCCC21 (centres undefined)	nt	-1.4	i	nt	nt	11.9
CC(C)(C)c1cc(C(=O)N/N=C/c2ccccc2O)n(-c2ccccc2)n1	304.7	-0.6	?	99.0*	i	-4.9
C[C@]12c3[nH]c4cc(-c5ccco5)ccc4c3CCN1C(=O)[C@@H](CC(=O)NCCCn1ccnc1)C[C@@H]2C(=O)N1CCCCC1	nt	-1.5	i	52.0*	nt	11.4
CCN(CC)CCN(C(=O)C1=COCCO1)c1nc2ccc(C)cc2s1	241.8	4.0	+	0.0	i	-23.2
Cc1ccc(NC(=O)CN(C)C(=O)c2ccc(NC(=O)CC3SC(N4CCCC4)=NC3=O)cc2)cc1 (centres undefined)	502.2	2.8	i	0.0	i	2.2
COc1ccc(CC(=O)OCC(=O)NCc2ccco2)cc1OC	308.6	1.3	i	2.0	i	7.0
CCN(CC)CCN(C(=O)c1cc2ccccc2cc1OC)c1nc2ccc(OC)cc2s1	219.2	0.7	i	0.0	i	0.7
CC[C@]12c3[nH]c4cc(CCC(=O)N(C)C)ccc4c3CCN1C(=O)[C@@H](CC(=O)NC(C)(C)C)C[C@@H]2C(=O)N1CCN(C(=O)c2ccco2)CC1	nt	-1.9	i	0.0	nt	4.6
COc1ccc(NS(=O)(=O)c2c(C)cc(C)cc2C)cc1	897.3	-2.2	i	1.0	+	-19.9
Clc1ccc(C=Cc2ccccn2)cc1	nt	4.0	i	nt	nt	72.3*
CCn1c(=O)cc(SCC(=O)NCc2ccco2)c2ccccc21	228.1	-60.3	i	1.0	i	16.7
Cc1c(C(=O)N2CCN(c3ccc(F)cc3)CC2)sc2nc3n(c(=O)c12)CCC3	328.4	0.1	i	0.0	i	5.0
CN(C(=O)/C=C/c1ccccc1)C1CCCCC1	265.3	1.8	i	1.0	i	-1.6
Cc1ccc(Nc2ccc(N3CCN(c4ccc([N+](=O)[O-])cc4)CC3)nn2)cc1	219.7	-3.7	i	1.0	i	-8.1
CCOC(=O)C1CCCN(S(=O)(=O)c2c(C(=O)N3CCCCC3)c(C)n(C)c2C)C1 (centres undefined)	68.9	-0.1	i	1.0	i	0.4
SMILES	T cell HTS	Rin1 Abl inh	Myeloid diff MLP	GRK2 inh	Rce1 inh	SKN-1 inh
CCCCn1cnc2sc(-c3ccccc3)cc2c1=O	325.9	0.5	i	0.0	i	17.5
COc1ccc(Cn2cc(CN3CC(N4CCN(CCO)CC4)CS3(=O)=O)nn2)cc1 (centres undefined)	nt	nt	i	nt	nt	-12.0
O=[N+]([O-])c1cc(CN2CCCC2)ccc1Sc1ccc(Cl)cc1	405.6	2.0	i	0.0	i	51.9*
O=C(/C=C/c1ccco1)Nc1nnc(-c2ccco2)s1	337.4	0.5	+	1.0	i	-13.6
CCCS(=O)(=O)N1CCC(C(=O)NCc2cccnc2)CC1	218.7	2.1	i	2.0	i	51.7*
COc1ccc(OC)c(CN2CCN(C(=O)[C@@H](NC(=O)c3cccc(C)c3)C(C)C)CC2)c1	377.3	2.1	i	1.0	nt	4.6
Cc1ccn2c(NC3CCCCC3)c(-c3cccc(-c4cccc(Cl)c4)c3)nc2c1	281.7	-0.8	+	15.0	i	10.3
CC(C)CC(=O)NC(=S)Nc1ccc(CN2CCOCC2)cc1	456.9	2.5	i	3.0	i	15.2
COc1ccc(/C=C2\N=C(C)OC2=O)cc1OC	350.9	1.5	+	0.0	i	-14.0
O=C(NCCNC(=O)Nc1ccc(Cl)cc1)Nc1ccc(Cl)cc1	nt	1.9	+	nt	nt	3.3
COc1ccc(Cc2nc3ccc(C(=O)N4CCCC4)cc3o2)cc1	409.4	0.6	i	1.0	+	4.0
COc1cc(CC(=O)Nc2c(-c3ccccc3)[nH][nH]c2=O)cc(OC)c1	nt	nt	i	nt	nt	15.8
CCCCn1c(-c2sccc2C)n[nH]c1=S	265.1	1.8	i	4.0	+	7.0
CCN(CC)CCn1c2ccccc2c2cnc(N=CN(C)C)c(C#N)c21	177.3	-4.9	i	7.0	+	-2.1
COc1ccccc1N1CCN(C(=O)CSc2ncccc2-c2nc3ccccc3[nH]2)CC1	nt	-0.9	i	4.0	i	14.2
CCCCCn1c(SCC(=O)c2ccccc2)nc2cc(C(=O)NCC3CCCO3)ccc2c1=O (centres undefined)	nt	-2.5	i	nt	nt	-1.6
Cn1c(=O)c2[nH]c(N3CCN(c4ccccc4)CC3)nc2n(C)c1=O	612.3	-0.1	i	0.0	i	-0.3
CCOC(=O)/C=C1\SCC(=O)N1CC(=O)NCCOC	158.9	4.2	i	1.0	i	-4.2
COc1ccc(NC(=O)[C@@H](NS(=O)(=O)c2cccc(Cl)c2)C(C)C)cc1S(=O)(=O)N1CCOCC1	142.8	2.8	i	4.0	nt	-19.6

Bioassay records as filed in PubChem.
